Source: ChEMBL document CHEMBL3399918, “In vitro radical scavenging and cytotoxic activities of novel hybrid selenocarbamates” (Bioorg Med Chem, 2015)

How the values were obtained:
MCF7 = assay: Cytotoxicity against human MCF7 cells after 72 hrs by MTT assay; type: functional; conditions: MCF7, 72 h; for CC50: read-out: LC50 (the source's name)
Method in brief: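 MCF-7 cells grown in EMEM with 10% foetal calf serum, 2 mM L-glutamine, 100 units/mL penicillin, 100 µg/mL streptomycin. Exposed to five concentrations between 0.01 and 100 μM for 72 h, 37 °C, humidified 5% CO2; MTT read-out. GI50, TGI, LC50 relative to untreated controls; ≥3 independent experiments in quadruplicate.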

HT-29 = assay: Cytotoxicity against human HT-29 cells after 72 hrs by MTT assay; type: functional; conditions: HT-29, 72 h
Method in brief: (§1)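 CCRF-CEM, HT-29, PC-3 and HTB-54 cells grown in RPMI 1640 with 10% foetal calf serum, 2 mM L-glutamine, penicillin/streptomycin, 10 mM HEPES (pH 7.4). Five concentrations, 0.01–100 μM, 72 h at 37 °C, 5% CO2; MTT read-out. GI50, TGI and LC50 versus untreated controls; at least 3 independent experiments in quadruplicate.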

CCRF-CEM = assay: Cytotoxicity against human CCRF-CEM cells after 72 hrs by MTT assay; type: functional; method in brief: as §1
[1] = Cytotoxicity against human PC3 cells after 72 hrs by MTT assay; type: functional; conditions: PC-3, 72 h; method in brief: as §1
[2] = Cytotoxicity against human HTB-54 cells after 72 hrs by MTT assay; type: functional; conditions: HTB-54, 72 h; for CC50: read-out: LC50 (the source's name); method in brief: as §1
[3] = Cytotoxicity against human 184B5 cells after 72 hrs by MTT assay; type: cell-based; conditions: for GI50 at 72 h: 184B5 cells; for LC50 / TGI: 184b5, 72 h
Method in brief: (§2)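 Non-malignant lines: 184B5 (normal breast) in Hams F-12/DMEM (50:50) with published supplements; BEAS-2B (bronchial epithelium) in Hams F-12/DMEM (50:50) with 10% foetal calf serum, 2 mM L-glutamine, penicillin/streptomycin. Compounds at five concentrations, 0.01–100 μM, 72 h, 37 °C, 5% CO2; MTT read-out. GI50, TGI, LC50 relative to untreated controls; ≥3 independent experiments in quadruplicate.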

[4] = Cytotoxicity against human BEAS2B cells after 72 hrs by MTT assay; type: cell-based, BEAS-2B; conditions: for GI50 at 72 h: BEAS2B cells; for LC50 / TGI: beas-2b, 72 h; method in brief: as §2
[5] = Antioxidant activity assessed as DPPH radical scavenging activity at 0.5 mg/ml after 180 mins; type: physicochemical; conditions: 3 h
Method in brief: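 Compounds in absolute ethanol, serially diluted from 1 mg/mL, mixed 1:1 with […] in ethanol. Final range 0.016–0.5 mg/mL, 6 concentrations. Incubated at 37 °C in the dark, with decolourisation followed at 517 nm at several time intervals. % scavenged = (A vehicle control − A sample)/A control × 100. Quadruplicate; mean ± SD.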

[6] = Antioxidant activity assessed as ABTS radical scavenging activity at 0.1 mg/ml after 6 mins; type: physicochemical; conditions: 0.1 h
Method in brief: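 Diluted with 50% ethanol to A741 0.700 ± 0.02. A741 decrease read after 6 min against a 50% ethanol blank. % scavenged relative to a vehicle-plus-radical control. Quadruplicate.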

[7] = Antioxidant activity assessed as ABTS radical scavenging activity by measuring Trolox equivalent antioxidant capacity after 6 mins; type: physicochemical; conditions: 0.1 h
Method in brief: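 ABTS dissolved in deionized water at 1 mg/mL, oxidised to radical cation with potassium persulfate (2.45 mM final), kept overnight at room temperature in dark, then diluted with 50% ethanol to A741 = 0.700 ± 0.02. Compound (1 mg/mL ethanol stock) added 1:10 (0.1 mg/mL); A741 decrease read after 6 min against 50% ethanol blank. Trolox positive control; quadruplicate; TEAC from calibration curve.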

Compound	GI50 (MCF7) [µM]	TGI (MCF7) [µM]	CC50 (MCF7) [µM]	GI50 (HT-29) [µM]	LC50 (HT-29) [µM]	TGI (HT-29) [µM]	GI50 (CCRF-CEM) [µM]	LC50 (CCRF-CEM) [µM]	TGI (CCRF-CEM) [µM]	GI50 [1] [µM]	LC50 (concentration causing 50% net cell kill) [1] [µM]	TGI [1] [µM]	GI50 [2] [µM]	TGI [2] [µM]	CC50 [2] [µM]	GI50 at 72 h [3] [µM]	LC50 [3] [µM]	TGI [3] [µM]	GI50 at 72 h [4] [µM]	LC50 [4] [µM]	also measured
CCCOC(=O)Nc1ccc([Se][Se]c2ccc(NC(=O)OCCC)cc2)cc1	31.7	55.8	80	18.3	76.1	47.2	4.3	49.1	8.8	18.4	71.5	45	48.5	68.4	88.3	7.2	62	24.5	14.4	72.2	TGI [4]: 43.3 µM; inhibition (INH) [5]: 52.4%; inhibition (INH) [6]: 22.5%; Activity [7]: 14.5 µg/µL
N#C[Se]c1ccc(NC(=O)Oc2ccc(F)cc2)cc1	8.3	33.3	65.7	8.8	66.5	37.6	12.6	71.1	41.9	11.8	69	40.4	25	48.4	71.9	6.9	64.4	29.5	19.8	71.4	TGI [4]: 45.6 µM; inhibition (INH) [6]: > 25%; Activity [7]: 20.8 µg/µL
CCOC(=O)Nc1ccc([Se][Se]c2ccc(NC(=O)OCC)cc2)cc1	9.9	39	68.3	26	76.1	51.1	24.6	74.3	49.5	28.8	75.7	52.2	31.2	56.6	82	5.7	58.7	16.7	16.1	71.9	TGI [4]: 44 µM; inhibition (INH) [5]: 37%; inhibition (INH) [6]: 21.3%; Activity [7]: 13.6 µg/µL
N#C[Se]c1ccc(NC(=O)OCc2ccccc2)cc1	8.7	38.8	68.9	13.3	69.1	41.2	23.2	73.7	48.4	3.7	62.5	27.8	27.6	50.8	74	5	60.7	21.9	0.1	66.6	TGI [4]: 34.4 µM; inhibition (INH) [5]: 3.7%; Activity [7]: 6.74 µg/µL
N#C[Se]c1ccc(NC(=O)Oc2ccc(Cl)cc2)cc1	6	26.3	63.6	11.8	68.7	40.3	18.3	71.8	45.1	6.4	57.9	18.7	13.8	41.4	69	5.6	59.8	19.9	9.3	68.7	TGI [4]: 38 µM; inhibition (INH) [6]: > 25%; Activity [7]: 37.6 µg/µL
CC(C)COC(=O)Nc1ccc([Se]C#N)cc1	18.1	45.5	73	8.1	63.7	31.3	9.3	68.7	38.3	21.6	73	47.3	27.1	51.2	75.4	5.8	60.9	21.6	26.9	72.1	TGI [4]: 49.5 µM; inhibition (INH) [5]: 27.1%; Activity [7]: 5.09 µg/µL
O=C(Nc1ccc([Se][Se]c2ccc(NC(=O)OCc3ccccc3)cc2)cc1)OCc1ccccc1	5.2	38.6	74.5	1.8	69	35.4	6.4	67.9	34.6	0.1	70.4	33.5	23.8	50.9	78	0.1	36.2	5.8	0.01	58.5	TGI [4]: 17.3 µM; inhibition (INH) [5]: 7.4%
N#C[Se]c1ccc(NC(=O)OCC2c3ccccc3-c3ccccc32)cc1	7.6	34.6	67	15.5	70.2	42.8	7.5	66.7	34.2	2	70	34.3	23.8	48.4	73	5.5	62.5	25.8	7.9	68.2	TGI [4]: 38.4 µM; inhibition (INH) [5]: > 25%; Activity [7]: 7.02 µg/µL
